KCNK9 inh: human KCNK9 channel inhibition. Q9NPC2. B-score at 10 µM. AID 488922. 310,000 compounds, 1.2% hits. HEK293 KCNK9, FluxOR thallium flux fluorescence; hits give low values;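 active = ratio B-score over 3 SD below the library mean, with starting fluorescence within 5 SD of its mean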;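 note: negative B-score means less thallium flux so channel inhibition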
hERG protect: compounds protecting human hERG from proarrhythmic drug block; Q12809; CHO-hERG, FluxOR thallium flux, dofetilide IC70 present; activation (rescue from dofetilide block), less the hit threshold, % at 10 µM; 310,000 compounds, 0.51% hits; AID 1511;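 active = activation above the mean of controls blocked by dofetilide plus 5 SD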;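 note: thallium influx through hERG after potassium depolarization seen as dye fluorescence rise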
Kir21 block: Kir2.1 (mouse) channel inhibition; AID 1672; HEK293-Kir2.1, FluxOR thallium flux fluorescence; hits give low values; P35561; B-score at 10 µM; 310,000 compounds, 0.85% hits;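 active = fluorescence ratio B-score at or below minus 3 SD of library scores, with starting-brightness B-score within 2 SD, cut at about -4.2 in these data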;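 note: channel flux triggered by added potassium and thallium sulfate stimulus; B-score of peak minus minimum fluorescence over baseline after thallium stimulus; more negative B-score means stronger Kir2.1 block with less thallium influx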
KCNQ1 inh: blocks the human KCNQ1 potassium channel; P51787; CHO-K1 KCNQ1, FluxOR thallium flux fluorescence; hits give high values; B-score at 10 µM; 310,000 compounds, 1.3% hits; AID 2642;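 active = compounds whose thallium flux B-score, printed positive for inhibition, exceeds three library SD while starting fluorescence stays within three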;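 note: channel opened by potassium depolarization with thallium stimulus after 20 min compound exposure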
KCNK3 inh: human KCNK3 channel inhibition, primary screen; O14649; CHO-KCNK3 thallium flux, FluxOR fluorescence; hits give low values; B-score at 10 µM; 340,000 compounds, 0.84% hits; AID 602410;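 active = B-score under library mean minus 4 SD, starting fluorescence ratio at most library mean plus 5 SD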;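 note: more negative B-score means stronger inhibition of thallium flux through KCNK3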
Target sequence (O14649 whole entry, looked up): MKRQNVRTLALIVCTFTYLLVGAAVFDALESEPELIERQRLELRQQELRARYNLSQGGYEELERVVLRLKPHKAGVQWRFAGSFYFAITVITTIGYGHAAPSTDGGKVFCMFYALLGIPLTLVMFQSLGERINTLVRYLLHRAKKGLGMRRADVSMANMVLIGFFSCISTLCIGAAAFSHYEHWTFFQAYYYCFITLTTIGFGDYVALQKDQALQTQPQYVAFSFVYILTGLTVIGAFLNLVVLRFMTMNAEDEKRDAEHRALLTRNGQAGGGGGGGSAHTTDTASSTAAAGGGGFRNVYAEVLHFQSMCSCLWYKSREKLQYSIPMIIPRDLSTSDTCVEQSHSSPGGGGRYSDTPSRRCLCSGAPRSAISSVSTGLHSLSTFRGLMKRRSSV
KCNQ1 act: human KCNQ1 channel potentiation or activation; P51787; CHO-K1 KCNQ1, thallium flux FluxOR fluorescence; hits give high values; B-score at 10 µM; 310,000 compounds, 0.35% hits;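 active = fluorescence ratio B-score, a plate-corrected score, at least three library SD, with initial intensity B-score within 5 SD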
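Assay system: CHO-K1 cells stably expressing KCNQ1. Medium: assay buffer for compound exposure, DMSO matched across wells. Timing: 37 °C overnight plating, 90-min dark dye load, 20-min compound pretreatment. Signal: kinetic FluxOR fluorescence, 10 s baseline plus 110 s post-stimulus.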
Numbers stand for hits; i = inactive; nt = not tested or not shown. The list is not random: actives were taken first. Their share in the collection is about 3.7%.

SMILES	KCNK9 inh	hERG protect	Kir21 block	KCNQ1 inh	KCNK3 inh	KCNQ1 act
O=C(NC1CC1)C1CCC(=O)N1C1CCCC1 (configuration not stated)	i	5.2	i	i	i	i
NC(=O)C1C(=O)c2ccccc2C1(C[N+](=O)[O-])c1ccccc1 (configuration not stated)	nt	nt	nt	nt	i	nt
c1ccc(-n2c(SCc3nc(-c4cccs4)no3)nnc2-c2ccco2)cc1	i	i	i	i	i	i
CCOC(=O)C1CCN(S(=O)(=O)c2ccc3[nH]c(=O)c(=O)[nH]c3c2)CC1	i	i	i	i	i	i
CN1C(=O)c2cccc3c(N(C)C)ccc(c23)C1=O	i	i	i	6	i	i
Cc1cccc(Cn2c(Cc3ccccc3)nc3ccccc32)c1	i	i	-10.6	i	i	i
COc1ccc(CNC(=O)CN2C(=O)NC3(CCCc4sccc43)C2=O)cc1OC (configuration not stated)	nt	nt	nt	nt	i	nt
O=C(N/N=C1/C(=O)c2cccc3cccc1c23)c1ccc(Cl)cc1	i	53.0	i	i	i	41
CCOC(=O)Cn1c(=O)oc2cc(S(=O)(=O)NCCc3ccc(OCC)c(OCC)c3)ccc21	i	i	i	i	i	i
CC1=C(C(=O)Nc2ccccc2)C(c2ccco2)NC(=S)N1 (configuration not stated)	i	i	i	i	i	i
CC1(C2CC2)NC(=O)N(CC(=O)Nc2ccc(C(F)(F)F)cc2)C1=O (configuration not stated)	nt	nt	nt	nt	i	nt
COc1ccc(NC(=O)/C(=C\c2ccc3c(c2)OCO3)NC(C)=O)cc1	i	i	i	i	i	i
O=C(Nc1ccccc1N1CCCCC1)c1ccc(Cl)cc1	-6.7	i	i	i	i	i
Cc1nnc(NC(=O)C2CCCN(S(=O)(=O)c3ccccc3C(F)(F)F)C2)s1 (configuration not stated)	i	14.9	i	i	i	i
CN(c1ccccc1)S(=O)(=O)c1cccc(NC(=O)c2ccc(Cl)c([N+](=O)[O-])c2)c1	nt	nt	nt	nt	-11.3	nt
CCOC(=O)/C(C#N)=C/c1c(N2CCN(c3cccc(Cl)c3)CC2)nc2c(C)cccn2c1=O	i	i	i	6	i	i
COc1ccc(C(=O)COc2cccc(NC(=O)c3ccco3)c2)cc1	i	i	i	i	i	i
FC(F)Sc1ccc(NC(=S)NCC2CCCCC2)cc1	-7.3	i	i	9	i	i
NC(=O)c1ccccc1NC(=O)/C=C/C(=O)O	i	15	i	i	i	i
O=[N+]([O-])c1ccccc1Sc1nccn1Cc1ccccc1	i	i	-4.9	i	i	i
CCOc1cccc(C(=O)Nc2cccc(C(C)=O)c2)c1	i	i	i	i	i	i
Cc1ccsc1C(=O)OCC(=O)N1CC(C)CC(C)C1 (configuration not stated)	nt	nt	nt	nt	i	nt
Cc1c(C(=O)NCC2COc3ccccc3O2)oc2ccc(S(=O)(=O)N(C)C3CCCCC3)cc12 (configuration not stated)	i	i	i	6	i	i
COc1cccc(CC2(CO)CCCN(Cc3cn(C)c4ccccc34)C2)c1 (configuration not stated)	i	i	-4.3	i	i	i
CC(C)(C)c1cc(N/C=C\c2nnnn2-c2ccc(Br)cc2)no1	i	7.3	i	i	i	i
SMILES	KCNK9 inh	hERG protect	Kir21 block	KCNQ1 inh	KCNK3 inh	KCNQ1 act
O=C(CSc1nnc(SCc2cccc3ccccc23)s1)c1ccc2c(c1)OCO2	i	i	i	i	i	8
CCN1C(=O)N[C@@H](c2cccc(C(F)(F)F)c2)[C@@H](C(=O)OC)[C@H]1C	i	i	i	i	i	i
NC1=NC2(CCC(c3ccccc3)CC2)n2c(nc3ccccc32)N1 (configuration not stated)	-7.9	i	i	i	i	i
O=C1NC(=S)S/C1=C\c1ccc2ccccc2c1	i	36	i	i	i	49
O=C(CN1CCN(c2ccc(Cl)cc2[N+](=O)[O-])CC1)N1CCOCC1	i	i	i	i	i	i
O=C(/C=C/c1ccccc1Cl)c1ccccc(=O)c1O	i	16.4	i	i	i	14
COc1ccc(N2CCN(c3ncnc4scc(-c5ccc(C)cc5)c34)CC2)cc1	-7.9	i	i	i	i	i
